Measurements: ChEMBL document CHEMBL1141111, “Synthesis and biological evaluation of spin-labeled alkylphospholipid analogs” (J Med Chem, 2005)
pIC50: −log10 of the molar value.

What was measured:
[1] = species: Homo sapiens; assay: (§1) Hemolytic effect (100 uM) on human erythrocytes; assay type: functional
How it was run: (§2)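 Blood from a healthy donor was collected in EDTA, the plasma removed, and the cells washed in PBS. Each 1 mL sample held 8.59 × 10^7 erythrocytes in PBS (pH 7.5) with 100 µL of 5.5 mM glucose, plus free lipid (30 nmol) or liposomes (30 or 100 nmol). Samples were shaken 30 min at room temperature and spun at 840g. The supernatant was read with Drabkin's reagent at 540 nm. Results are % of Triton X-100 total lysis, in triplicate.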

[2] = species: Homo sapiens; assay: (§3) Hemolytic effect (30 uM) on human erythrocytes upon incubation with lipid for 30 min in pH 7.5; assay type: functional; how it was run: as §2
[3] = species: Homo sapiens; assay: Hemolytic effect (30 uM) on human erythrocytes upon incubation with liposomes for 30 min in pH 7.5; assay type: functional
How it was run: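 Washed erythrocytes from a healthy donor's EDTA blood, stored at 4 °C and used within 48 h. About 8.59 × 10^7 cells in 1 mL PBS (pH 7.5) with 5.5 mM glucose solution. Extruded LUVET (SL-APL/cholesterol/dicetyl phosphate 10:10:2), 30 nmol lipid, shaken 30 min at room temperature. Supernatant read with Drabkin's reagent at 540 nm, as % of Triton X-100 lysis, in triplicate.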

[4] = test system: MCF7; assay: Inhibitory concentration against MCF-7 cells gwoth; assay type: functional, cell-based, Homo sapiens
How it was run: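 MCF7 cells were grown in RPMI-1640 with L-glutamine and 10% heat-inactivated FCS, then seeded at 2 × 10^4 per well the day before treatment. Free or liposomal compound (APL/Ch/DCP 10:10:2, 200 nm extruded LUVs) was serially diluted 200–6.25 µM and applied for 24 h in triplicate. MTT (0.5 mg/mL) was added for 4 h, and formazan was dissolved in DMSO and read at 540 nm. IC50 comes from growth-inhibition curves versus untreated cells, mean ± SD of ≥3 independent experiments.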

[5] = as §1; assay type: functional; how it was run: as §2
[6] = as §3; assay type: functional; how it was run: as §2

pIC50 ([4]; Homo sapiens, MCF7) | SMILES | Hemolysis [1] [%] | Hemolysis [2] [%] | Hemolysis [3] [%] | Hemolysis [5] [%] | Hemolysis [6] [%] | pIC50 ([4]; mcf7)
 | CCCCCCCCCCCC1(CCCCCCOP(=O)([O-])OC2CC[N+](C)(C)CC2)OCC(C)(C)N1[O] (stereo not drawn) | 6.7 | 95.2 | 4.4 |  |  | 
4.12 | CCCCCCCCCCCCCCCCCCOP(=O)([O-])OC1CC[N+](C)(C)CC1 [PERIFOSINE] |  |  | 3.2 | 93.5 | 98.1 | 
 | CCCCCCC1(CCCCCCCCCCCOP(=O)([O-])OC2CC[N+](C)(C)CC2)OCC(C)(C)N1[O] (stereo not drawn) | 5.7 | 18.3 | 4.1 |  |  | 
 | CCCCCCCCCCCCCC1(CCCCOP(=O)([O-])OC2CC[N+](C)(C)CC2)OCC(C)(C)N1[O] (stereo not drawn) | 17.9 | 99 | 6.6 |  |  | 
 | CCCCCCCCC1(CCCCCCCCCOP(=O)([O-])OC2CC[N+](C)(C)CC2)OCC(C)(C)N1[O] (stereo not drawn) | 5.9 | 34.6 | 3.7 |  |  | 
 | CCCCCCC1(CCCCCCCCCCCOP(=O)([O-])OCC[N+](C)(C)C)OCC(C)(C)N1[O] (stereo not drawn) | 20.3 | 98.3 | 4.9 |  |  | 
 | CCCCC1(CCCCCCCCCCCCCOP(=O)([O-])OC2CC[N+](C)(C)CC2)OCC(C)(C)N1[O] (stereo not drawn) |  |  | 3.2 | 5.3 | 16.1 | 4.25
